Reference: ChEMBL document CHEMBL4177701, “A novel series of enoyl reductase inhibitors targeting the ESKAPE pathogens, Staphylococcus aureus and Acinetobacter baumannii” (Bioorg Med Chem, 2018)
Converted amounts (≈) assume the structure as drawn. The source made the active and inactive calls. The calls are words filed in the database; no cut-off is given here.

What was measured:
[1] = Competitive inhibition of Acinetobacter baumannii 2208 ATCC 19606 FabI using crotonyl-CoA as substrate in presence of NADPH/NADH after 10 mins by fluorescence assay; design: species or system Acinetobacter baumannii ATCC 19606 = CIP 70.34 = JCM 6841
Acinetobacter baumannii [2] = assay: Antibacterial activity against Acinetobacter baumannii 2208 ATCC 19606 by microbroth dilution method; format: functional; conditions: ATCC 19606 = CIP 70.34 = JCM 6841 2208
Method in brief: (§1)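 Microbroth dilution MIC; each value is the mean of at least two runs, within two-fold experimental uncertainty.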

[3] = biological target: T1, Enoyl-[acyl-carrier-protein] reductase [NADPH] FabI (Staphylococcus aureus, UniProt Q6GI75); assay: Competitive inhibition of Staphylococcus aureus subsp. aureus Rosenbach ATCC 43300 FabI using crotonyl-CoA as substrate in presence of NADPH/NADH after 10 mins by fluorescence assay
T1 sequence (Q6GI75 whole entry): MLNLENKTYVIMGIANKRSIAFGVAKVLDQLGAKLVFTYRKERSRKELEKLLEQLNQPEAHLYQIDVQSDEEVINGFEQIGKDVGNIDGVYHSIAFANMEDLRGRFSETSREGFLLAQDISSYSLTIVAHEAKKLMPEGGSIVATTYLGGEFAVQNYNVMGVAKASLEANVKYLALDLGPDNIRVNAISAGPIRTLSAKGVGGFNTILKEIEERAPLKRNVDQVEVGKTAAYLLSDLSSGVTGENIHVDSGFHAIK

[4] = biological target: T2, Enoyl-[acyl-carrier-protein] reductase [NADPH] FabI (Staphylococcus aureus) (UniProt Q6GI75); assay: Binding affinity to Staphylococcus aureus subsp. aureus Rosenbach ATCC 43300 FabI by SPR assay
T2 sequence (whole entry): T1 sequence (Q6GI75 whole entry)

[5] = system: Acinetobacter baumannii ATCC 19606 = CIP 70.34 = JCM 6841; assay: Binding affinity to Acinetobacter baumannii 2208 ATCC 19606 FabI by SPR assay
Escherichia coli [6] = assay: Antibacterial activity against Escherichia coli BW25113 mutant by microbroth dilution method; format: functional
Method in brief: (§2)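 Broth microdilution MIC; reported value is mean of at least two runs, within two-fold experimental uncertainty.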

[7] = biological target: T1, Enoyl-[acyl-carrier-protein] reductase [NADPH] FabI; assay: Inhibition of Staphylococcus aureus subsp. aureus Rosenbach ATCC 43300 FabI using crotonyl-CoA as substrate in presence of NADPH/NADH after 10 mins by fluorescence assay
Method in brief: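 SaFabI enzyme, 300 nM, in 50 mM MES/100 mM NaCl with 200 μM NADPH, 0.1 mg/mL BSA, 0.01% triton; started with 400 μM crotonyl-CoA. NADPH fluorescence at 340/460 nm. Compounds 0.4 nM–200 μM. Slopes over first 10 min compared with DMSO control for % inhibition. At least two independent experiments, each in duplicate. Two-fold experimental uncertainty.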

[8] = Inhibition of Acinetobacter baumannii 2208 ATCC 19606 FabI using crotonyl-CoA as substrate in presence of NADPH/NADH after 10 mins by fluorescence assay; design: species or system Acinetobacter baumannii ATCC 19606 = CIP 70.34 = JCM 6841
Method in brief: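 AbFabI, 200 nM, in 50 mM MES/100 mM NaCl with 200 μM NADH, 0.1 mg/mL BSA and 0.01% triton. Reaction started with 300 μM crotonyl-CoA. NADH fluorescence read at 340/460 nm. Compounds tested at 0.4 nM–200 μM. Initial 10-min slopes were compared with a DMSO no-compound control. At least two independent experiments, each in duplicate; two-fold uncertainty.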

Staphylococcus aureus [9] = assay: Antibacterial activity against methicillin-resistant Staphylococcus aureus subsp. aureus Rosenbach ATCC 43300 by microbroth dilution method; format: functional; method in brief: as §2
Staphylococcus aureus [10] = assay: Antibacterial activity against Staphylococcus aureus RN4220 over-expressing FabI by microbroth dilution method; format: functional; method in brief: as §2
Staphylococcus aureus [11] = assay: Antibacterial activity against Staphylococcus aureus RN4220 by microbroth dilution method; format: functional; method in brief: as §2
Staphylococcus aureus [12] = assay: Antibacterial activity against Staphylococcus aureus Newman by microbroth dilution method; format: functional; method in brief: as §1
Acinetobacter baumannii [13] = assay: Synergistic antibacterial activity against Acinetobacter baumannii 2208 ATCC 19606 assessed as colistin MIC by checkerboard method; format: functional; conditions: ATCC 19606 = CIP 70.34 = JCM 6841 2208
Acinetobacter baumannii [14] = assay: Synergistic antibacterial activity against Acinetobacter baumannii 2208 ATCC 19606 assessed as fractional inhibitory concentration in presence of colistin by checkerboard method; format: functional, ATCC 19606 = CIP 70.34 = JCM 6841 2208
Escherichia coli [15] = assay: Antibacterial activity against Escherichia coli BW25113 harboring TolC deletion mutant by microbroth dilution method; format: functional; method in brief: as §2
Acinetobacter baumannii [16] = assay: Synergistic antibacterial activity against Acinetobacter baumannii 2208 ATCC 19606 in presence of colistin by checkerboard method; format: functional; conditions: ATCC 19606 = CIP 70.34 = JCM 6841 2208

| SMILES | Ki [1] [µM] | MIC (Acinetobacter baumannii [2]) [µg/mL] | Ki [3] [µM] | Activity [4] | Activity [5] | MIC (Escherichia coli [6]) [µg/mL] | IC50 [7] [µM] | IC50 [8] [µM] | MIC (Staphylococcus aureus [9]) [µg/mL] | MIC (Staphylococcus aureus [10]) [µg/mL] | MIC (Staphylococcus aureus [11]) [µg/mL] | MIC (Staphylococcus aureus [12]) | Activity (Staphylococcus aureus [11]) | Activity (Staphylococcus aureus [10]) | MIC (Acinetobacter baumannii [13]) [µg/mL] | FIC (Acinetobacter baumannii [14]) | MIC (Escherichia coli [15]) [µg/mL] | MIC (Acinetobacter baumannii [16]) [µg/mL] |
| --- | --- | --- | --- | --- | --- | --- | --- | --- | --- | --- | --- | --- | --- | --- | --- | --- | --- | --- |
| CC(=O)Nc1ccc(CC(=O)N2CCC(c3nccs3)C2)cc1 (racemic) | > 50 | > 200 | > 37.1 | Active | Active | > 200 | > 100 | > 100 | > 200 | > 200 | – | – | – | – | – | – | – | – |
| COc1ccccc1C1CCN(C(=O)Cc2cccc(F)c2F)C1 (racemic) | 3.7 | > 200 | 1.1 | Active | Active | > 200 | – | 7.4 | 100 (≈ 302 µM) | > 200 | 100 (≈ 302 µM) | 100 µg/mL | – | – | – | – | – | – |
| COc1ccccc1C1CCN(C(=O)Cc2ccccc2F)C1 (racemic) | 1.1 | > 200 | 1.7 | Active | Active | > 200 | – | 2.1 | 100 (≈ 319 µM) | 100 (≈ 319 µM) | 50 (≈ 160 µM) | 160 µM | – | – | – | – | – | – |
| COc1ccccc1C1CCN(C(=O)/C=C/c2ccc(NC(C)=O)cc2)C1 (racemic) | > 50 | > 200 | > 37.1 | Active | Active | > 200 | > 100 | > 100 | > 200 | > 200 | – | – | – | – | – | – | – | – |
| COc1ccc(C2CCN(C(=O)Cc3ccc(NC(C)=O)cc3)C2)cc1 (racemic) | > 50 | > 200 | > 37.1 | Active | Active | > 200 | > 100 | > 100 | > 200 | > 200 | – | – | – | – | – | – | – | – |
| O=C(N[C@H](CO)[C@H](O)c1ccc([N+](=O)[O-])cc1)C(Cl)Cl | – | – | – | – | – | – | – | – | – | – | – | – | Active | Active | – | – | – | – |
| O=C(Cc1c(F)cccc1F)N1CCC(c2ccc3c(c2)OCO3)C1 (racemic) | 27 | > 200 | 0.9 | Active | Active | > 200 | – | 54 | > 200 | > 200 | – | – | – | – | – | – | – | – |
| CC(=O)Nc1ccc(/C=C/C(=O)N2CCC(c3nccs3)C2)cn1 (racemic) | 10 | > 200 | 1.7 | Active | Active | > 200 | – | 20 | > 200 | – | > 200 | > 200 µg/mL | – | – | 0.39 | 1 | > 200 | 100 |
| CC(=O)Nc1ccc(/C=C/C(=O)N2CCC(c3ccc4c(c3)OCO4)C2)cn1 (racemic) | 4.3 | > 200 | 0.4 | Active | Active | > 200 | – | 8.5 | > 200 | > 200 | – | – | – | – | 1.56 | – | > 200 | – |
| O=C(Cc1ccccc1Cl)N1CCC(c2nccs2)C1 (racemic) | 7 | > 200 | 2.2 | Active | Active | > 100 | – | 14 | 100 (≈ 326 µM) | > 200 | – | 163 µM | – | – | 0.39 | 0.75 | > 100 | 50 |
| CN[C@@H]1[C@H](O[C@H]2[C@H](O[C@H]3[C@H](O)[C@@H](O)[C@H](N=C(N)N)[C@@H](O)[C@@H]3N=C(N)N)O[C@@H](C)[C@]2(O)C=O)O[C@@H](CO)[C@H](O)[C@H]1O | – | – | – | – | – | – | – | – | – | – | – | – | Active | Active | – | – | – | – |
